Among the data in the RNAGym collection of RNA variant scans (doi:10.1002/anie.201605470) are self-cleavage values, retold here.

The labels stand for the following.
B1: Osa-1-4 twister ribozyme (parent)
chain: CCGCCUAACACUGCCAAUGCCGGUCCCAAGCCCGGAUAAAAGUGGAGGGGGCGG

Variants of B1 are the subject of this data set. The data set can be described thus: self-cleavage, relative activity (ratio to wild type); higher = more cleavage; co-transcriptional. Summed up: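 Values are relative activity: the fraction cleaved, normalised to wild type. A doped DNA template for a 54-nucleotide twister ribozyme from Oryza sativa had 97 % wild-type base and 1 % of each other base at the 48 positions downstream of the cleavage site. The RNA was transcribed in vitro for 2 h at 37 °C so that it could cleave itself co-transcriptionally, then sequenced deeply, with cleavage status scored from the presence or absence of upstream sequence in reads.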
Turning to C26U C27G, the self-cleavage was found to be 0.06.
The figure for C26U C27A is 0.07; for C26U C27U it is 0.24.
As to C26U G23A, the self-cleavage amounted to 0.15.
Take C26U G23U: the self-cleavage was determined as 0.04.
As for C26U G23C, the self-cleavage came to 0.04.
For C26G G54U the value was 0.15; for C26G G54C, 0.08.
As to C26G G54A, the self-cleavage came out at 0.08.
Regarding C26U U43C, the self-cleavage turned out to be 0.14.
As to C26U U43G, the self-cleavage amounted to 0.15.
For C26U U43A the value was 0.32.
The figure for C26G G49C is 0.03; for C26G G49A it is 0.04; for C26G G49U it is 0.04.
In the case of C27A G42U, the self-cleavage turned out to be 0.05.
For the variant C27A G42C, the self-cleavage came to 0.06.
The figure for C27A G42A is 0.08; for C25U U18G it is 0.89; for C25U U18A it is 0.75.
C25U U18C: the self-cleavage is 0.84.
Take C26A U43C: the self-cleavage came to 0.04.
For C26A U43A, the self-cleavage turned out to be 0.05.
On to C26A U43G, for which the self-cleavage came out at 0.04.
On to C27A, for which the self-cleavage turned out to be 0.37.
In the case of C26G C31A, the self-cleavage worked out at 0.02.
The figure for C26G C31U is 0.06.
As to C26G C31G, the self-cleavage stood at 0.05.
For C27A G23U the value was 0.04; for C27A G23C, 0.03.
As to C27A G23A, the self-cleavage stood at 0.06.
The figure for C26A U18G is 0.12.
In the case of C26A U18A, the self-cleavage was 0.05.
For the variant C26A U18C, the self-cleavage amounted to 0.06.
Regarding C26U G34U, the self-cleavage turned out to be 0.83.
Consider C26U G34C, for which the self-cleavage was 0.56.
As for C26U G34A, the self-cleavage is 0.92.
For C25U U43G the value was 0.17.
For the variant C25U U43C, the self-cleavage is 0.13.
Take C25U U43A: the self-cleavage amounted to 0.29.
Regarding C26G G51U, the self-cleavage came to 0.06.
C26G G51A: the self-cleavage came out at 0.1.
C26G G51C: the self-cleavage is 0.05.
In the case of C26U C52A, the self-cleavage was found to be 0.71.
For C26U C52G the value was 0.84; for C26U C52U, 0.98; for C26U C9A, 0.26.
Consider C26U C9U, for which the self-cleavage is 0.55.
Regarding C26U C9G, the self-cleavage worked out at 0.24.
With C26A G50C, the self-cleavage came out at 0.05.
The figure for C26A G50A is 0.07; for C26A G50U it is 0.05.
For C26U G45A the value was 0.07; for C26U G45U, 0.04.
As for C26U G45C, the self-cleavage is 0.04.
C26U G47A: the self-cleavage was 0.08.
As to C26U G47C, the self-cleavage was 0.07.
For C26U G47U the value was 0.06.
In the case of C26G G23U, the self-cleavage was found to be 0.02.
In the case of C26G G23A, the self-cleavage came out at 0.08.
The figure for C26G G23C is 0.04.
As for C26U G54U, the self-cleavage is 0.62.
As to C26U G54C, the self-cleavage came out at 0.3.
Consider C26U G54A, for which the self-cleavage was found to be 0.38.
For the variant C26A G34U, the self-cleavage came to 0.04.
For C26A G34A, the self-cleavage amounted to 0.05.
Regarding C26A G34C, the self-cleavage was found to be 0.05.
As to C26A G54A, the self-cleavage was 0.06.
In the case of C26A G54U, the self-cleavage stood at 0.12.
Turning to C26A G54C, the self-cleavage came to 0.05.
For the variant C26A C32U, the self-cleavage worked out at 0.01.
Regarding C26A C32A, the self-cleavage worked out at 0.05.
With C26A C32G, the self-cleavage turned out to be 0.03.
In the case of C26G C52G, the self-cleavage stood at 0.16.
With C26G C52A, the self-cleavage amounted to 0.12.
Turning to C26G C52U, the self-cleavage was determined as 0.11.
In the case of C26G U24A, the self-cleavage is 0.04.
Consider C26G U24C, for which the self-cleavage is 0.04.
For C26G U24G the value was 0.02.
For C26A U12C the value was 0.03; for C26A U12G, 0.04.
The figure for C26A U12A is 0.04; for C27A G53A it is 0.09; for C27A G48U it is 0.04.
On to C27A G48C, for which the self-cleavage turned out to be 0.05.
As to C27A G48A, the self-cleavage came out at 0.04.
As to C26A G53C, the self-cleavage turned out to be 0.02.
Regarding C26A G53U, the self-cleavage came out at 0.04.
Take C26A G53A: the self-cleavage was 0.06.
For C26G G53U the value was 0.06.
The figure for C26G G53C is 0.03.
With C26G G53A, the self-cleavage amounted to 0.11.
For C26G G13A, the self-cleavage was determined as 0.03.
Turning to C26G G13C, the self-cleavage amounted to 0.01.
Consider C26G G13U, for which the self-cleavage was 0.01.
In the case of C27A C32U, the self-cleavage stood at 0.06.
Turning to C27A C32G, the self-cleavage stood at 0.06.
With C27A C32A, the self-cleavage came out at 0.09.
As for C27A G34C, the self-cleavage worked out at 0.09.
As to C27A G34U, the self-cleavage was determined as 0.17.
With C27A G34A, the self-cleavage turned out to be 0.18.
The figure for C26U G19A is 0.14; for C26U G19C it is 0.04; for C26U G19U it is 0.05.
The figure for C26G U18A is 0.09.
Take C26G U18C: the self-cleavage turned out to be 0.1.
Consider C26G U18G, for which the self-cleavage came to 0.13.
Turning to C27A G51C, the self-cleavage was determined as 0.05.
As for C27A G51U, the self-cleavage worked out at 0.05.
In the case of C27A G51A, the self-cleavage worked out at 0.1.
Consider C27A G50C, for which the self-cleavage turned out to be 0.08.
Consider C27A G50A, for which the self-cleavage is 0.22.
Turning to C27A G50U, the self-cleavage amounted to 0.1.
With C25U U37A, the self-cleavage amounted to 0.74.
For C25U U37C, the self-cleavage came to 0.95.
For C25U U37G, the self-cleavage stood at 0.96.
As for C27A G22C, the self-cleavage was 0.03.
For C27A G22U the value was 0.06.
The figure for C27A G22A is 0.1; for C26U C31U it is 0.16; for C26U C31A it is 0.05.
For C26U C31G the value was 0.07; for C26G G47U, 0.06; for C26G G47C, 0.04.
Consider C26G G47A, for which the self-cleavage was 0.05.
Regarding C25U U12G, the self-cleavage was 0.17.
In the case of C25U U12C, the self-cleavage amounted to 0.09.
Consider C25U U12A, for which the self-cleavage amounted to 0.18.
On to C26G G30A, for which the self-cleavage is 0.06.
For C26G G30C the value was 0.05.
Consider C26G G30U, for which the self-cleavage turned out to be 0.03.
Consider C27A G49A, for which the self-cleavage turned out to be 0.04.
Consider C27A G49U, for which the self-cleavage is 0.04.
As to C27A G49C, the self-cleavage turned out to be 0.03.
As for C26U G42A, the self-cleavage was 0.13.
For the variant C26U G42U, the self-cleavage came out at 0.04.
With C26U G42C, the self-cleavage came out at 0.1.
Consider C26G G44U, for which the self-cleavage came to 0.08.
C26G G44A: the self-cleavage came out at 0.09.
For the variant C26G G44C, the self-cleavage was found to be 0.09.
Turning to C26A G23U, the self-cleavage worked out at 0.02.
In the case of C26A G23C, the self-cleavage came out at 0.01.
Regarding C26A G23A, the self-cleavage was 0.04.
As to C27A G44U, the self-cleavage was 0.14.
As for C27A G44A, the self-cleavage was 0.1.
For C27A G44C the value was 0.14; for C27A C9A, 0.09; for C27A C9U, 0.07.
With C27A C9G, the self-cleavage worked out at 0.1.
For C26A G51A, the self-cleavage worked out at 0.06.
On to C26A G51C, for which the self-cleavage was determined as 0.02.
In the case of C26A G51U, the self-cleavage worked out at 0.04.
In the case of C27A C52A, the self-cleavage was determined as 0.23.
Regarding C27A C52U, the self-cleavage was 0.33.
With C27A C52G, the self-cleavage is 0.25.
Take C25U U24G: the self-cleavage came to 0.04.
For C25U U24C the value was 0.08.
Consider C25U U24A, for which the self-cleavage was 0.06.
Take C26A C9G: the self-cleavage worked out at 0.05.
For C26A C9U, the self-cleavage was determined as 0.03.
The figure for C26A C9A is 0.02.
For C26U G51C the value was 0.07; for C26U G51A, 0.45.
For C26U G51U, the self-cleavage came out at 0.17.
For the variant C26U C32G, the self-cleavage was 0.27.
Regarding C26U C32U, the self-cleavage turned out to be 0.09.
With C26U C32A, the self-cleavage amounted to 0.06.
